Screening data (PubChem BioAssay)
CaV13 ICDI inh = Disruptors of the CACNA1D IQ motif to Ca2+-dependent inactivation inhibitor domain association, primary screening, Förster resonance energy transfer in intact living … | 0.098% of 340,000 active | AID 743397 | inhibition, % at 12.3 µM | HEK cells, CFP/YFP FRET ICDI-IQ, plate reader, 10 min; percent FRET-ratio fall versus neutral wells;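 active = mean replicate inhibition of at least 30% and at least 1% of replicates passing that level; inconclusive = only one of the two criteria is met; inactive = neither criterion is met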;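 also: 0% = median of the neutral control wells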
DENV2 CPE rescue = protects cells from dengue virus 2 cytopathic effect. AID 651640. 1.7% of 350,000 active. DENV2-infected cells, cytopathic effect rescue, plate reader. CPE inhibition, % at 9.99 µM; in the data active = CPE inhibition above about 20%, passing the limit was not always enough; inconclusive = no clear call, values can overlap the other calls; tested in BHK-21 cells;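 also: 0% = median of neutral control wells and 100% = median of positive control wells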
S100A4 MyoIIA = S100A4-myosin IIA interaction inhibition; P26447; S100A4/TAMRA-MyoIIA peptide fluorescence polarization; inhibition, % at 10.7 µM; 0.14% of 360,000 active; AID 652163;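 active = mean inhibition of at least 70% across replicates, with every replicate also reaching that level; inconclusive = mean inhibition reaches 70% but some replicates fall short; inactive = mean inhibition below 70%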
Target sequence (P26447 whole entry, looked up): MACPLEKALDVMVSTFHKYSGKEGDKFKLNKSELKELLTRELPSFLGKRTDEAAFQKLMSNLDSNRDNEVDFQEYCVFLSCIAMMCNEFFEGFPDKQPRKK
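Test system – S100A4 monomer (human) · Compound – single-point compound testing · Schedule – 5 min incubation before reading · Probe or stimulus – TAMRA-labelled myosin IIA heavy-chain peptide probe, 5 nM · Benchmarks – neutral control DMSO, positive control TFP · Medium – Calcium-containing HEPES buffer, pH 7.2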
MLL AF4-AF9 inh = blocks AF4 peptide binding to human AF9; P42568; AlphaScreen, biotin-AF4 peptide binding to FLAG-AF9; inhibition, % at 10 µM; 0.47% of 350,000 active; AID 651704;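 active = every replicate reaching a set inhibition limit, whatever the replicate mean, cut at about 25% in these data; inconclusive = mean inhibition reaches that limit but some replicates miss it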;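 also: 0% = plate neutral control median and 100% = total signal loss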
SIRT5 inh = sirtuin-5 (human) deacylase inhibition. inhibition, % at 15 µM. AID 652115. 1.1% of 330,000 active. Purified SirT5, succinyl-peptide AMC, trypsin-coupled fluorescence; in the data active = inhibition above about 15%; inconclusive = no clear call, values can overlap the other calls
Target sequence (Q9NXA8 whole entry, looked up): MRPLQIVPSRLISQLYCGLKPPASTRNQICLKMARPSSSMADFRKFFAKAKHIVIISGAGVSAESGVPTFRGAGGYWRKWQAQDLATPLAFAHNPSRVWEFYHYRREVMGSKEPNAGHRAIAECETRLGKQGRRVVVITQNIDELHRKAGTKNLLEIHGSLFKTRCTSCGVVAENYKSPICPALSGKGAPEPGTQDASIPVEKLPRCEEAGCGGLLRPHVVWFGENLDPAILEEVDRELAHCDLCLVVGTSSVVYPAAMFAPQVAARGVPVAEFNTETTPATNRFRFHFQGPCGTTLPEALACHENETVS
* marks the source's active call; other numbers are inactive results; ! = a repeat was not active. The list is not random: actives were taken first. Their share in the collection is about 2.7%.

Screening C[C@@H]1CCCCO[C@@H](CN(C)Cc2ccc(Cl)c(Cl)c2)[C@@H](C)CN([C@@H](C)CO)C(=O)c2cc(NC(=O)Cc3ccccc3)ccc2O1 returned DENV2 CPE rescue -2, S100A4 MyoIIA 20, MLL AF4-AF9 inh -3 and SIRT5 inh 4.
`C[C@H](CO)N1C[C@H](C)[C@@H](CN(C)C(=O)Nc2ccc(C(F)(F)F)cc2)Oc2c(NC(=O)Nc3ccccc3)cccc2C1=O` gave CaV13 ICDI inh -4, DENV2 CPE rescue -3, S100A4 MyoIIA -4, MLL AF4-AF9 inh 1 and SIRT5 inh 2.
For COc1ccc(CCNC(=O)COC(=O)CCC(=O)c2ccc(F)cc2)cc1OC the results were CaV13 ICDI inh 7, DENV2 CPE rescue 6, S100A4 MyoIIA 3, MLL AF4-AF9 inh 0 and SIRT5 inh 20*.
CCCC1NC(=O)c2cc3ccccc3cc2-n2c1nc1ccc(F)cc1c2=O (configuration not stated) was read as CaV13 ICDI inh -5, DENV2 CPE rescue 67*, S100A4 MyoIIA -1 and MLL AF4-AF9 inh 7.
CCOC(=O)CN1CC23C=CC(O2)C(C(=O)NC2CCCCCC2)C3C1=O (configuration not stated) was read as CaV13 ICDI inh 0, DENV2 CPE rescue 0, S100A4 MyoIIA 1, MLL AF4-AF9 inh -2 and SIRT5 inh -1.
Screening CC(C)NC(=O)N1[C@H](CO)[C@@H](c2ccccc2)[C@@H]1CN(C)C(=O)c1ccncc1 returned DENV2 CPE rescue 2.
`CC1=CC(C)(C)NC(=S)N1c1cccc2cc(S(=O)(=O)O)ccc12` gave CaV13 ICDI inh -4, DENV2 CPE rescue -1, S100A4 MyoIIA -1, MLL AF4-AF9 inh -2 and SIRT5 inh 20*.
CC(=O)N(C)C[C@@H]1Oc2cc(C#CCC(C)C)ccc2S(=O)(=O)N([C@H](C)CO)C[C@@H]1C was read as DENV2 CPE rescue -6, S100A4 MyoIIA 114*, MLL AF4-AF9 inh 1 and SIRT5 inh 0.
Screening O=S1(=O)CCOC[C@H](Cc2ccccc2)N1Cc1cccc(F)c1 returned CaV13 ICDI inh -6, DENV2 CPE rescue 32*, S100A4 MyoIIA -3 and MLL AF4-AF9 inh -2.
O=C(COC(=O)c1ccc2c(c1)C(=O)N(c1cccc3ncccc13)C2=O)c1ccc(Cl)cc1 was read as CaV13 ICDI inh 9, DENV2 CPE rescue 6, S100A4 MyoIIA 1, MLL AF4-AF9 inh -2 and SIRT5 inh -2.
C[C@H]1CN([C@@H](C)CO)C(=O)c2cccc(NS(C)(=O)=O)c2O[C@H]1CN(C)Cc1ccccc1 was read as DENV2 CPE rescue 14, S100A4 MyoIIA 2, MLL AF4-AF9 inh -5 and SIRT5 inh 15*.
`O=C(C[C@@H]1CC[C@@H]2[C@H](COC[C@@H](O)CN2Cc2cccc(C(F)(F)F)c2)O1)NCCc1ccccc1` gave DENV2 CPE rescue -5, S100A4 MyoIIA -2, MLL AF4-AF9 inh -10 and SIRT5 inh 0.
CC1(C)COC(c2ccc(F)c([N+](=O)[O-])c2)=N1 was read as CaV13 ICDI inh -4, DENV2 CPE rescue 34*, S100A4 MyoIIA -2, MLL AF4-AF9 inh -2 and SIRT5 inh -4.
C[C@@H]1CN([C@H](C)CO)C(=O)c2cc(NC(=O)C3CCCCC3)ccc2O[C@@H](C)CCCCO[C@H]1CN(C)C(=O)Nc1ccc(F)cc1 was read as DENV2 CPE rescue 0, S100A4 MyoIIA -3, MLL AF4-AF9 inh -1 and SIRT5 inh 5.
For C[C@@H]1CN([C@H](C)CO)C(=O)c2cc(NS(=O)(=O)c3cn(C)cn3)ccc2O[C@@H](C)CCCCO[C@H]1CN(C)C(=O)Nc1ccccc1 the results were DENV2 CPE rescue 6, S100A4 MyoIIA 8, MLL AF4-AF9 inh -1 and SIRT5 inh 0.
For O=C(CCCn1c(=O)oc2ccccc21)Nc1ccccc1 the results were CaV13 ICDI inh -6, DENV2 CPE rescue -1, S100A4 MyoIIA -3, MLL AF4-AF9 inh -5 and SIRT5 inh -3.
Screening C[C@@H]1CN([C@H](C)CO)C(=O)c2cccc(NC(=O)Nc3ccccc3)c2O[C@@H]1CN(C)Cc1ccc(Cl)c(Cl)c1 returned DENV2 CPE rescue 76*, S100A4 MyoIIA -1, MLL AF4-AF9 inh 7 and SIRT5 inh 8.
`CC(=O)N(C)C[C@@H]1Oc2ncc(-c3ccc(C(=O)N(C)C)cc3)cc2C(=O)N([C@H](C)CO)C[C@H]1C` gave DENV2 CPE rescue 2, S100A4 MyoIIA -11, MLL AF4-AF9 inh -3 and SIRT5 inh 0.
Screening C[C@H](CO)N1C[C@H](C)[C@@H](CN(C)C(=O)c2ccccc2)Oc2cc(C#CC3CC3)ccc2S1(=O)=O returned DENV2 CPE rescue -9, S100A4 MyoIIA -9, MLL AF4-AF9 inh 3 and SIRT5 inh -3.
`Cc1noc(C)c1NC(=O)N(C)C[C@H]1OCCCC[C@H](C)Oc2ccc(NC(=O)NC3CCCCC3)cc2C(=O)N([C@@H](C)CO)C[C@@H]1C` gave DENV2 CPE rescue 28*, S100A4 MyoIIA 5, MLL AF4-AF9 inh -13 and SIRT5 inh -5.
For Cn1cnc(S(=O)(=O)N[C@@H]2CC[C@H](CC(=O)Nc3ccccc3)O[C@H]2CO)c1 the results were DENV2 CPE rescue inconclusive, S100A4 MyoIIA 45, MLL AF4-AF9 inh -1 and SIRT5 inh -8.
C[C@H](CO)N1C[C@H](C)[C@@H](CN(C)C)Oc2ccc(NC(=O)CCCN(C)C)cc2C1=O was read as DENV2 CPE rescue 2, S100A4 MyoIIA 4, MLL AF4-AF9 inh -3 and SIRT5 inh 0.
Screening C[C@@H]1CCCCO[C@H](CN(C)Cc2ccc(Cl)c(Cl)c2)[C@@H](C)CN([C@@H](C)CO)C(=O)c2cc(NS(=O)(=O)c3ccccc3)ccc2O1 returned DENV2 CPE rescue 24*, S100A4 MyoIIA 0, MLL AF4-AF9 inh 1 and SIRT5 inh 13.
For CN(C)C(CNC(=O)CCNC(=O)c1ccc(Cl)cc1)c1ccco1 (configuration not stated) the results were CaV13 ICDI inh -1, DENV2 CPE rescue -3, S100A4 MyoIIA 3, MLL AF4-AF9 inh -1 and SIRT5 inh 24*.
C[C@H](CO)N1C[C@H](C)[C@@H](CN(C)S(=O)(=O)c2cccs2)Oc2ccc(NC(=O)CCC(F)(F)F)cc2C1=O was read as CaV13 ICDI inh -6, DENV2 CPE rescue -4, S100A4 MyoIIA -1, MLL AF4-AF9 inh 0 and SIRT5 inh 25*!.
C#CCN1CC(COc2ccccc2)OCCS1(=O)=O (configuration not stated) was read as CaV13 ICDI inh -4, DENV2 CPE rescue -9, S100A4 MyoIIA -12, MLL AF4-AF9 inh -2 and SIRT5 inh 0.
For C[C@@H]1CN([C@H](C)CO)C(=O)c2cc(NS(=O)(=O)c3ccc(Cl)cc3)ccc2O[C@@H](C)CCCCO[C@@H]1CN(C)Cc1ccc2c(c1)OCO2 the results were DENV2 CPE rescue inconclusive, S100A4 MyoIIA -5, MLL AF4-AF9 inh 0 and SIRT5 inh 19*!.
